# KCNK3 inh: human KCNK3 channel inhibition, primary screen; actives 0.84% (n = 340,000); B-score at 10 µM; CHO-KCNK3 thallium flux, FluxOR fluorescence; active compounds read low; AID 602410;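 active = B-score under library mean minus 4 SD, starting fluorescence ratio at most library mean plus 5 SD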;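 also: more negative B-score means stronger inhibition of thallium flux through KCNK3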
# Kir21 inh: inhibitors of mouse Kir2.1 inward-rectifier potassium channel; HEK293-Kir2.1, FluxOR thallium flux fluorescence; active compounds read low; B-score at 10 µM; actives 0.85% (n = 310,000); AID 1672;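 active = fluorescence ratio B-score at or below minus 3 SD of library scores, with starting-brightness B-score within 2 SD, cut at about -4.2 in these data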;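 also: channel flux triggered by added potassium and thallium sulfate stimulus; B-score of peak minus minimum fluorescence over baseline after thallium stimulus; more negative B-score means stronger Kir2.1 block with less thallium influx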
# hERG protect: compounds protecting human hERG from proarrhythmic drug block. activation (rescue from dofetilide block), less the hit threshold, % at 10 µM. Q12809. actives 0.51% (n = 310,000). CHO-hERG, FluxOR thallium flux, dofetilide IC70 present;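 active = activation above the mean of controls blocked by dofetilide plus 5 SD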;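 also: thallium influx through hERG after potassium depolarization seen as dye fluorescence rise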
# KCNK9 block: inhibitors of human KCNK9 two-pore domain potassium channel; Q9NPC2; HEK293 KCNK9, FluxOR thallium flux fluorescence; active compounds read low; B-score at 10 µM; actives 1.2% (n = 310,000); AID 488922;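 active = ratio B-score over 3 SD below the library mean, with starting fluorescence within 5 SD of its mean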;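 also: negative B-score means less thallium flux so channel inhibition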
# KCNQ1 act: potentiates or activates the human KCNQ1 potassium channel; CHO-K1 KCNQ1, thallium flux FluxOR fluorescence; active compounds read high; B-score at 10 µM; actives 0.35% (n = 310,000); AID 2648;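 active = fluorescence ratio B-score, a plate-corrected score, at least three library SD, with initial intensity B-score within 5 SD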
# Target sequence (P51787 whole entry, looked up): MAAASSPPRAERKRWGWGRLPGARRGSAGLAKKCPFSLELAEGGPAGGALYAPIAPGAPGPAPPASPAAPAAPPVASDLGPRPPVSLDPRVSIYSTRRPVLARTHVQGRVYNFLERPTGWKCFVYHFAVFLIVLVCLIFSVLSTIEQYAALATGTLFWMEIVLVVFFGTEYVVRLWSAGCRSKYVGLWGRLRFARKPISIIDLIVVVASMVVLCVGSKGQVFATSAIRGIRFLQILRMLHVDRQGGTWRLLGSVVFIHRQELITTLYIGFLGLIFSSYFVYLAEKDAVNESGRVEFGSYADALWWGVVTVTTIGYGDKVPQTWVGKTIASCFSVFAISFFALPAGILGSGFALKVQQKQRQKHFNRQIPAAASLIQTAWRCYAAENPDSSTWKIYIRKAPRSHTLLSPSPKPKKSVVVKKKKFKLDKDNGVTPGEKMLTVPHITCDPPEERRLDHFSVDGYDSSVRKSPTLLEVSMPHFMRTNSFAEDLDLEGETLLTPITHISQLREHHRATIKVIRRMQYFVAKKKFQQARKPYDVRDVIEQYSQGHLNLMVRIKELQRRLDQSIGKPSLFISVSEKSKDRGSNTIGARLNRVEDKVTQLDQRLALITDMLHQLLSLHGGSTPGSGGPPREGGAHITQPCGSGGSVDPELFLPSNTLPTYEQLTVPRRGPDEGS
#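 Assay system: CHO-K1 cells stably expressing KCNQ1. Medium: assay buffer for compound exposure, DMSO matched across wells. Timing: 37 °C overnight plating, 90-min dark dye load, 20-min compound pretreatment. Signal: kinetic FluxOR fluorescence, 10 s baseline plus 110 s post-stimulus.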
# KCNQ1 block: inhibitors of human KCNQ1 potassium channel; P51787; CHO-K1 KCNQ1, FluxOR thallium flux fluorescence; active compounds read high; B-score at 10 µM; actives 1.3% (n = 310,000); AID 2642;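 active = compounds whose thallium flux B-score, printed positive for inhibition, exceeds three library SD while starting fluorescence stays within three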;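 also: channel opened by potassium depolarization with thallium stimulus after 20 min compound exposure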
# * marks the source's active call; other numbers are inactive results; i = inactive; nt = not tested or not shown. Only some compounds are listed: those with a hit (about 3.7% of all), similar ones and a draw of the others.
SMILES,KCNK3 inh,Kir21 inh,hERG protect,KCNK9 block,KCNQ1 act,KCNQ1 block
Cc1ccc(S(=O)(=O)/N=C2/NC(=O)/C(=C/c3ccncc3)S2)cc1,nt,-3.5,-7,i,i,i
Cc1occc1-c1nnc(SC(C)C(=O)Nc2ccccc2F)o1 (stereo not given),i,nt,nt,nt,nt,nt
Cc1csc(NC(=O)C2C3C=CC(C3)C2C(=O)O)n1 (stereo not given),i,-2.8,5.4*,i,i,i
CC1(C)CC(NC(=O)c2ccc(-c3ccc([N+](=O)[O-])cc3)o2)CC(C)(C)N1,i,-0.27,-15,i,i,i
O=C(O)c1ccc(N2CCc3ccccc32)c([N+](=O)[O-])c1,i,1.9,-4,i,i,i
CCC(=O)c1ccc(OCC(O)CN(CCc2ccccc2)Cc2ccccc2)cc1 (stereo not given),i,-1.8,-21,i,i,7*
CCCNC(=O)c1onc(CSc2ccc(F)cc2)c1C(=O)NCC1CC1,i,-0.03,-13,i,i,i
CSc1ccc(-c2nc3cnccn3c2Nc2ccc3c(c2)OCO3)cc1,i,0.32,-10,i,i,i
CC#CC[N+](C)(C)CCCCCCCCCCCC,i,-5*,-23,i,i,6*
CC(NC(=O)CCN1C(=O)c2ccccc2C1=O)c1ccc2c(c1)CCCC2 (stereo not given),i,-4.2*,-1,i,i,i
O=C(O)c1ccc(N/N=C/C=C/c2ccc([N+](=O)[O-])o2)cc1,i,-1.4,-5,i,i,i
CCOC(=O)C1=CNS(=O)(=O)NC1c1ccc(Br)cc1F (stereo not given),i,nt,nt,nt,nt,nt
COc1cc(NC(=O)c2ccccc2F)c(OC)cc1NC(=O)CN1CCOCC1,i,-1.3,4.7*,i,i,i
CC1=C(C(=O)N2CCCC(N3CCN(c4cccc(Cl)c4)CC3)C2)OCCO1 (stereo not given),i,-0.08,-9,i,i,i
CCOC(=O)c1ccccc1NC(=O)CSc1nc2ccccc2c(=O)n1CCCN1CCOCC1,-11*,nt,nt,nt,nt,nt
Cc1nc2ccccc2n1Cc1ccc(Cl)cc1,i,1.2,-5,i,i,6*
CC(=O)Cc1nsc(NC(=O)c2cccs2)n1,i,-0.05,12*,i,i,i
CCOC(=O)c1cnn(-c2nc3c(C)cccc3s2)c1C(F)(F)F,i,0.96,-10,-7.9*,i,i
COc1cccc(OC)c1/C(O)=C(\C#N)c1nc2ccccc2[nH]1,i,0.91,-3,-7.7*,i,i
O=C(C[n+]1ccn(-c2ccccc2)c1)c1ccc([N+](=O)[O-])cc1,i,-0.09,-12,i,i,i
CS/C(=N\S(=O)(=O)c1ccc(Cl)cc1)c1ccccc1,i,-5.3*,-3,i,i,i
CCOC(=O)CSc1nc2c(sc(=S)n2-c2ccc(OCC)cc2)c(=O)[nH]1,i,0.3,-8,i,i,i
O=C(Nc1ccc(N2CCOCC2)cc1)c1ccc(Br)o1,i,0.86,-8,i,i,i
C=CCn1c(=S)[nH]c2sc3c(c2c1=O)CCCC3,i,-0.41,12*,i,65*,i
COc1ccc([N+](=O)[O-])cc1NC(=S)NC(NC(=O)C(c1ccccc1)c1ccccc1)C(Cl)(Cl)Cl (stereo not given),i,-0.18,-11,i,i,14*
SMILES,KCNK3 inh,Kir21 inh,hERG protect,KCNK9 block,KCNQ1 act,KCNQ1 block
O=C(/C=C/c1ccc(F)cc1)NCCCn1ccnc1,i,-0.79,-4,i,i,i
Cc1cc2c(cc1C)CSC(c1ccccc1OC(=O)C(C)(C)C)SC2,i,-0.05,-12,i,i,6*
CCC(NC(=S)NC1CCCCC1)c1ccc(C(C)C)cc1 (stereo not given),i,0.88,-9,i,i,10*
CCOc1ccc(CCNC(=O)COC(=O)COc2ccc(C#N)cc2)cc1OCC,i,nt,nt,nt,nt,nt
CSc1ncc(C(=O)Nc2ccc(C(C)=O)cc2)c(C)n1,i,-1.5,-8,i,i,i
Clc1ccc(OCCOCCN2CCc3ccccc3C2)c(Cl)c1,i,-15*,-18,i,i,i

# From PubChem
